From the EternaBench riboswitch data

Tested on: MS2 coat protein
Experiment: apparent Kd, MS2 coat protein; higher = weaker binding; RNA-MaP array; FMN 200 µM where present
Outline: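 The apparent Kd is the median of filtered binding-curve fits, one per cluster, to green signal normalised to red-channel RNA signal and control-cluster median Fmax. The clusters were on Illumina sequencing chips, and stalled E. coli RNA polymerase had transcribed the designs on them. Titration used SNAP-549-labelled MS2 coat protein from 0.7 or 1.5 nM, doubling to 3 µM, without and then with constant ligand, in 100 mM Tris-HCl pH 7.5, 80 mM KCl, 4 mM MgCl2, BSA, DTT, yeast tRNA and Tween-20.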

[1] = designed as: OFF switch for flavin mononucleotide, no ligand
[2] = ligand present: flavin mononucleotide, designed as: OFF switch for flavin mononucleotide
[3] = designed as: ON switch for flavin mononucleotide, no ligand
[4] = ligand present: flavin mononucleotide, designed as: ON switch for flavin mononucleotide

Sequence	apparent Kd [1] [nM]	apparent Kd [2] [nM]	apparent Kd [3] [nM]	apparent Kd [4] [nM]
GUGCGGUAGGAGAAGGACGGAGGCUUCUUUUCAUACAUGAGGAUCACCCAUGUAGGAUAUCCUACCUCACGCGGCCUACUACAG	8.74	7.7	–	–
CAGAAGUCAGGAUAUGCAUGGCGGGACUUGCGUCGUGGCGUGCAGAAGGGACAUGAGGAUCACCCAUGUAAAGA	52.5	62.4	–	–
AAUAACAGAGGAUAUACUGUUUUAUGUGUUUAUUGUUUUGAACAUGAGGAUCACCCAUGUAGAAGGCUGAGUAA	27.8	28.2	–	–
UGUCGGAGCAGAGGAUAUUACAUGAGGAUCACCCAUGUAUGAACCAAUGGCUGGAAACAGCAAUGUAAGAAGGCUGCUCCGACA	9.69	64.5	–	–
UGCUGUGGCAGAGGAUAUACUCUAAUAAUCCAUUGCAAAUAGCGAUGGACAUGAGGAUCACCCAUGUAGAAGGCUGUCACAGCA	63.7	137	–	–
GGCUAGUCAGGAUAUACGAACAUGUCAAAAGACGUGAAGGGACAUGAGGAUCACCCAUGUAGAAGGGACUAGCA	28	158	–	–
AGAUAACAUGUAGGAUAUCGAGGCCUGAGGCCUCGAGAAGGACAUGAGGAUCACCCAUGUAGUUGUACUAUGGGAUCACGCACU	620	186	–	–
GUGGAGUAAGGAUAUACAUGAGGAUCACCCAUGUGAGGGUAUGUGAUGGGAGUAGGUUGUAGAAGGUACGAGGA	287	131	–	–
GGAGUACAUGAGGAUCACCCAUGUUGGAACAAAGUAGGAUAUGUACAAUAUUAAAUAAAAACAGAAGGACUAAGAA	–	–	47.4	30.8
AUUAAGAAUGAAGGAUAUCUAAGCGUAAACAAAAGAGAAGGUCAAUAGUACAUGAGGAUCACCCAUGUUAGAAUAGAUGGGAUA	117	103	–	–
UAUCGGGUGCGACUCGCAAGAGGGACAGAAGGCCAUCGACAUGAGGAUCACCCAUGUAACGAAAUGGAGGAUAUGUCUGGUCGA	–	–	27.5	5.65
CCUUUGAAGAUCCAAAAUUUCGACAUGAGGAUCACCCAUGUGCAGGAUAUCGUGCCAGUGAUGUACGAGAAGGGCAGACUCUGC	132	158	–	–
GUUAUAACAGUCAGGAUAUUUAAGCUUAUCGAGCUAGAGAAGGGACAUGAGGAUCACCCAUGUAGCCUCGUUAG	16	17.1	–	–
AGGUAAGAGUUAAUUGUGACGGUGAGAAGGCAAAUGGUUGUGAUUAACAUGAGGAUCACCCAUGUUGAGGAUAUCACCACCAUC	29.5	137	–	–
GGUGCGUUUGUGAGGAUAUGCUGGUCCUUGGAUCAGCAGAAGGCACAUGAGGAUCACCCAUGUGGUGUCGUUCC	181	143	–	–
GUAGUGUAUGUAGGAUAUGUGAAGGAAACAUUUACAGAAGGACAUGAGGAUCACCCAUGUAUUACAGUCAGCAAUCUGACUGUU	23.6	41.2	–	–
UUACUCAUGUAAGGAUAUGCAGCCGUUUCGGCUGCAGAAGGUACUAUACUACAUGAGGAUCACCCAUGUCUAUAAAAUAAAGAC	–	–	123	44.4
AAAACAGCGCGUCCCGCGCCAACUACAGAAGGCCAACAUGAGGAUCACCCAUGUACAAACUAGAUGGAGGAUAUGUAGGUUCUA	–	–	6.35	4.5
GGAUCGCAAGAAGAUCCAAUACGAACAUGAGGAUCACCCAUGUAGGAUAUGCUAGAAGAAGAGUAGCAGAAGGACAUGUGCCUU	9.79	42.7	–	–
AAGAAGCACGCAGGAUAUCUCACCCAUGUAAGAAGAGAAGGGCGACAUGAGGAUCACCCAUGUCAACAUGAGGAUCACCCAUGU	62.2	87.8	–	–
GUGCUUGUCGGAGGAUAUGGUUACAUGAGGAUCACCCAUGUUAUGCUUGGUUACUUGUUUAGUUUCCAGAAGGUCGAUUAGUUG	61	145	–	–
